# Measured values taken from ChEMBL document CHEMBL4229395, “Photoactivated 2,3-distyrylindoles kill multi-drug resistant bacteria” (Bioorg Med Chem Lett, 2018).
# The source made the active and inactive calls. The calls are words filed in the database; no cut-off is given here.
# Assays:
# Staphylococcus aureus [1] = test: Bactericidal activity against methicillin-resistant Staphylococcus aureus ATCC BAA-44 at 30 nM irradiated with white light for 2 mins and measured after overnight incubation by drip-streak plate method relative to control; type: functional
# Procedure, shortened: (§1)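 MRSA ATCC BAA-44 cells incubated with a range of compound concentrations, then irradiated for 2 min with a white-light lamp or kept in the dark. Colonies were counted at the dilution giving 30–300 colonies. Each experiment had 3 replicates and was repeated in 3 independent experiments.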
# Staphylococcus aureus [2] = test: Bactericidal activity against methicillin-resistant Staphylococcus aureus ATCC BAA-44 at 5 uM irradiated with white light for 2 mins and measured after overnight incubation by drip-streak plate method; type: functional, organism-based; procedure, shortened: as §1
# [3] = Induction of singlet oxygen generation at 1285 nm at 10 uM; type: functional
# [4] = Dark toxicity against human MCF7 cells assessed as decrease in cell viability by MTT assay; type: cell-based
# Procedure, shortened: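 MCF-7 breast adenocarcinoma cells were incubated with compound without light. Viability was read by MTT colorimetric assay, and IC50 was derived from the concentration–response.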
# Klebsiella pneumoniae [5] = test: Bactericidal activity against carbapenem-resistant Klebsiella pneumoniae ATCC BAA-2146 at 2 ug/ml incubated under dark condition; type: ADME, organism-based
# Acinetobacter baumannii [6] = test: Bactericidal activity against Acinetobacter baumannii ATCC BAA1797 at 1.25 ug/ml incubated under dark condition; type: ADME, organism-based
# Pseudomonas aeruginosa [7] = test: Bactericidal activity against Pseudomonas aeruginosa ATCC BAA-2114 at 2 ug/ml incubated under dark condition; type: ADME, organism-based
# Escherichia coli [8] = test: Bactericidal activity against Escherichia coli ATCC 25922 at 2 ug/ml incubated under dark condition; type: ADME, organism-based
# Acinetobacter baumannii [9] = test: Bactericidal activity against Acinetobacter baumannii ATCC BAA1797 at 1.25 ug/ml in presence of light; type: functional, organism-based
# Pseudomonas aeruginosa [10] = test: Bactericidal activity against Pseudomonas aeruginosa ATCC BAA-2114 at 5 uM incubated under dark condition; type: ADME, organism-based
# Pseudomonas aeruginosa [11] = test: Bactericidal activity against Pseudomonas aeruginosa ATCC BAA-2114 at 2 ug/ml in presence of light; type: functional, organism-based
# Staphylococcus aureus [12] = test: Bactericidal activity against Staphylococcus aureus ATCC 29213 at 1 uM incubated under dark condition; type: ADME, organism-based
# Staphylococcus aureus [13] = test: Bactericidal activity against methicillin-resistant Staphylococcus aureus ATCC BAA-44 at 0.1 uM irradiated with white light for 2 mins and measured after overnight incubation by drip-streak plate method relative to control; type: functional; procedure, shortened: as §1
# Escherichia coli [14] = test: Bactericidal activity against Escherichia coli ATCC 25922 at 5 uM in presence of light; type: functional, organism-based
# Acinetobacter baumannii [15] = test: Bactericidal activity against Acinetobacter baumannii ATCC BAA1797 at 5 uM incubated under dark condition; type: ADME, organism-based
# Streptococcus mutans [16] = test: Bactericidal activity against Streptococcus mutans Ward's 85W 2357 at 1 uM in presence of light; type: functional, organism-based
# Klebsiella pneumoniae [17] = test: Bactericidal activity against carbapenem-resistant Klebsiella pneumoniae ATCC BAA-2146 at 2 ug/ml in presence of light; type: functional, organism-based
# Streptococcus pyogenes [18] = test: Bactericidal activity against Streptococcus pyogenes ATCC 8133 at 1 uM in presence of light; type: functional, organism-based
# Escherichia coli [19] = test: Bactericidal activity against Escherichia coli ATCC 25922 at 5 uM incubated under dark condition; type: ADME, organism-based
# Klebsiella pneumoniae [20] = test: Bactericidal activity against carbapenem-resistant Klebsiella pneumoniae ATCC BAA-2146 at 5 uM in presence of light and polymyxin E; type: functional, organism-based
# Enterococcus faecalis [21] = test: Bactericidal activity against Enterococcus faecalis ATCC 51299 at 1 uM incubated under dark condition; type: ADME, organism-based
# Procedure, shortened: (§2)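 Bacterial suspensions (about 10^8 CFU/mL) were incubated with the compound at a range of concentrations and kept in the dark, the unirradiated control for a 2 min white-light exposure. Samples were diluted 10-fold, drip-streaked on TSA and incubated overnight at 37 °C. Colonies were counted at the dilution giving 30–300 colonies.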
# Klebsiella pneumoniae [22] = test: Bactericidal activity against carbapenem-resistant Klebsiella pneumoniae ATCC BAA-2146 at 5 uM in presence of light; type: functional, organism-based
# Streptococcus pyogenes [23] = test: Bactericidal activity against Streptococcus pyogenes ATCC 8133 at 1 uM incubated under dark condition; type: ADME, organism-based; procedure, shortened: as §2
# Escherichia coli [24] = test: Bactericidal activity against Escherichia coli ATCC 25922 at 5 uM incubated under dark condition in presence of polymyxin E; type: ADME, organism-based
# Staphylococcus aureus [25] = test: Disruption of cell membrane in methicillin-resistant Staphylococcus aureus ATCC BAA-44 at 10 uM in presence of light by propidium iodide staining-based assay; type: functional, organism-based
# Procedure, shortened: (§3)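 MRSA ATCC BAA-44 cells were treated with compound with or without light, then stained with propidium iodide. Red PI fluorescence marks membrane disruption; green fluorescence comes from the compound. Phenylarsine oxide was the positive control.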
# Staphylococcus aureus [26] = test: Disruption of cell membrane in methicillin-resistant Staphylococcus aureus ATCC BAA-44 in presence of light by scanning electron microscopic method; type: functional, organism-based
# [27] = Induction of singlet oxygen generation at 1210 nm; type: functional
# Staphylococcus aureus [28] = test: Bactericidal activity against methicillin-resistant Staphylococcus aureus ATCC BAA-44 irradiated with white light for 2 mins and measured after overnight incubation by drip-streak plate method; type: functional, organism-based; procedure, shortened: as §1
# Staphylococcus aureus [29] = test: Bactericidal activity against methicillin-resistant Staphylococcus aureus ATCC BAA-44 at 1 uM irradiated with white light through mask for 2 mins and measured after overnight incubation; type: functional, organism-based
# Procedure, shortened: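 MRSA ATCC BAA-44 cells were pre-treated with compound at 1 μM and spread over an agar plate. The plate was irradiated with white light through a mask for 2 min, incubated overnight at 37 °C and photographed to show where colonies grew.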
# Acinetobacter baumannii [30] = test: Bactericidal activity against Acinetobacter baumannii ATCC BAA1797 at 5 uM in presence of light; type: functional, organism-based
# Pseudomonas aeruginosa [31] = test: Bactericidal activity against Pseudomonas aeruginosa ATCC BAA-2114 at 5 uM in presence of light and polymyxin E; type: functional, organism-based
# Staphylococcus aureus [32] = test: Disruption of cell membrane in methicillin-resistant Staphylococcus aureus ATCC BAA-44 at 10 uM incubated under dark condition by propidium iodide staining-based assay; type: organism-based; procedure, shortened: as §3
# Staphylococcus aureus [33] = test: Bactericidal activity against Staphylococcus aureus ATCC 29213 at 1 uM in presence of light; type: functional, organism-based
# Escherichia coli [34] = test: Bactericidal activity against Escherichia coli ATCC 25922 at 5 uM in presence of light and polymyxin E relative to control; type: functional
# Acinetobacter baumannii [35] = test: Bactericidal activity against Acinetobacter baumannii ATCC BAA1797 at 5 uM in presence of light and polymyxin E relative to control; type: functional
# Streptococcus mutans [36] = test: Bactericidal activity against Streptococcus mutans Ward's 85W 2357 at 1 uM incubated under dark condition; type: ADME, organism-based; procedure, shortened: as §2
# Pseudomonas aeruginosa [37] = test: Bactericidal activity against Pseudomonas aeruginosa ATCC BAA-2114 at 5 uM in presence of light; type: functional, organism-based
# Staphylococcus aureus [38] = test: Disruption of cell membrane in methicillin-resistant Staphylococcus aureus ATCC BAA-44 incubated under dark condition by scanning electron microscopic method; type: organism-based
# Staphylococcus aureus [39] = test: Bactericidal activity against methicillin-resistant Staphylococcus aureus ATCC BAA-44 incubated under dark condition and measured after overnight incubation by drip-streak plate method; type: ADME, organism-based; settings: in vitro; procedure, shortened: as §1
# Klebsiella pneumoniae [40] = test: Bactericidal activity against carbapenem-resistant Klebsiella pneumoniae ATCC BAA-2146 at 5 uM incubated under dark condition; type: ADME, organism-based
# Escherichia coli [41] = test: Bactericidal activity against Escherichia coli ATCC 25922 at 2 ug/ml in presence of light; type: functional, organism-based
# Enterococcus faecalis [42] = test: Bactericidal activity against Enterococcus faecalis ATCC 51299 at 1 uM in presence of light; type: functional, organism-based
# Klebsiella pneumoniae [43] = test: Bactericidal activity against carbapenem-resistant Klebsiella pneumoniae ATCC BAA-2146 at 5 uM incubated under dark condition in presence of polymyxin E; type: ADME, organism-based
# Staphylococcus aureus [44] = test: Bactericidal activity against methicillin-resistant Staphylococcus aureus ATCC BAA1717 at 1 uM in presence of light; type: functional, organism-based
molecule,measurement,setting,value
C(=C\c1[nH]c2ccccc2c1/C=C/c1ccccc1)/c1ccccc1,fold change (FC),Staphylococcus aureus [1],5
COc1ccc(/C=C/c2[nH]c3ccccc3c2/C=C/c2ccc(OC)cc2)cc1,Activity,Staphylococcus aureus [2],inactive
O=C1OC2(c3cc(I)c(O)c(I)c3Oc3c2cc(I)c(O)c3I)c2c(Cl)c(Cl)c(Cl)c(Cl)c21,Activity,[3],Active
CN(C)[C@@H]1C(O)=C(C(N)=O)C(=O)[C@@]2(O)C(O)=C3C(=O)c4c(O)cccc4[C@@](C)(O)[C@H]3C[C@@H]12 [TETRACYCLINE],IC50,[4],41.6 µM
COLISTIN,Activity,Klebsiella pneumoniae [5],Non-Toxic
same,Activity,Acinetobacter baumannii [6],Non-Toxic
same,Activity,Pseudomonas aeruginosa [7],Non-Toxic
same,Activity,Escherichia coli [8],Non-Toxic
Clc1ccccc1/C=C/c1[nH]c2ccccc2c1/C=C/c1ccccc1Cl,Activity,Staphylococcus aureus [2],Active
Clc1cccc(/C=C/c2[nH]c3ccccc3c2/C=C/c2cccc(Cl)c2)c1,Activity,Staphylococcus aureus [2],inactive
Fc1ccc(/C=C/c2[nH]c3ccccc3c2/C=C/c2ccc(F)cc2)cc1,Activity,Staphylococcus aureus [2],inactive
CCn1cc(C(=O)O)c(=O)c2cc(F)c(N3CCNCC3)cc21 [NORFLOXACIN],IC50,[4],13.8 µM
Clc1ccc(/C=C/c2[nH]c3ccccc3c2/C=C/c2ccc(Cl)cc2)cc1,Activity,Acinetobacter baumannii [9],inactive
same,Activity,Pseudomonas aeruginosa [10],Non-Toxic
same,Activity,Pseudomonas aeruginosa [11],inactive
same,Activity,Staphylococcus aureus [12],Non-Toxic
same,Activity,Staphylococcus aureus [13],5 deltalog10CFU/ml
same,Activity,Escherichia coli [14],inactive
same,Activity,Acinetobacter baumannii [15],Non-Toxic
same,Activity,Streptococcus mutans [16],Active
same,Activity,Klebsiella pneumoniae [17],inactive
same,Activity,Streptococcus pyogenes [18],Active
same,Activity,Escherichia coli [19],Non-Toxic
same,Activity,Klebsiella pneumoniae [20],Active
same,Activity,Enterococcus faecalis [21],Non-Toxic
same,Activity,Klebsiella pneumoniae [22],inactive
same,Activity,Streptococcus pyogenes [23],Non-Toxic
same,Activity,Escherichia coli [24],Toxic
same,Activity,Staphylococcus aureus [25],Active
same,Activity,Staphylococcus aureus [26],Active
same,Activity,[27],Dose-dependent effect
same,Activity,Staphylococcus aureus [28],Dose-dependent effect
same,Activity,Staphylococcus aureus [29],Active
same,Activity,Acinetobacter baumannii [30],inactive
same,Activity,Pseudomonas aeruginosa [31],Active
same,Activity,Staphylococcus aureus [32],Non-Toxic
same,Activity,Staphylococcus aureus [33],Active
same,Activity,Escherichia coli [34],7 deltalog10CFU/ml
same,Activity,Acinetobacter baumannii [35],7 deltalog10CFU/ml
same,Activity,Streptococcus mutans [36],Non-Toxic
same,Activity,Pseudomonas aeruginosa [37],inactive
same,Activity,Staphylococcus aureus [38],Non-Toxic
same,Activity,Staphylococcus aureus [39],Dose-dependent effect
same,Activity,Klebsiella pneumoniae [40],Non-Toxic
same,Activity,Escherichia coli [41],inactive
same,Activity,Enterococcus faecalis [42],Active
same,Activity,Klebsiella pneumoniae [43],Toxic
same,Activity,Staphylococcus aureus [44],Active
same,IC50,[4],47 µM
